From ChEMBL document CHEMBL1134608, “Nucleosides and nucleotides. 200. Reinvestigation of 5'-N-ethylcarboxamidoadenosine derivatives: structure-activity relationships for P(3) purinoceptor-like proteins” (J Med Chem, 2001) come the findings set out here.

Each structure is given as a SMILES string.

One assay addresses T1, Adenosine receptor A1 (Rattus norvegicus, UniProt P25099).
T1 sequence (P25099 whole entry): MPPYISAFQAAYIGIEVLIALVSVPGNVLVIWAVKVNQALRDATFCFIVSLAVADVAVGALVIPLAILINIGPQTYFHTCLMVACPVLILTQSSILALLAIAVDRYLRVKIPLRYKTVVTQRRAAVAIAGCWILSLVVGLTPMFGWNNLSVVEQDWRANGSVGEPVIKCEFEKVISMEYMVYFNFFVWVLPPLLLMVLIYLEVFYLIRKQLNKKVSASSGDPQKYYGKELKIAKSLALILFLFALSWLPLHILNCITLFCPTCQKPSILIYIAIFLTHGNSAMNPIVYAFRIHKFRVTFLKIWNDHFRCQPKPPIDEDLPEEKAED
Briefly: Binding activity against Adenosine A1 receptor from rat brain membranes using [3H]8-cyclopentyl-1,3-dipropylxanthine (DPCPX).

The target of the next assay is T2, Adenosine receptor A3 (Rattus norvegicus, UniProt P28647).
T2 sequence (P28647 whole entry): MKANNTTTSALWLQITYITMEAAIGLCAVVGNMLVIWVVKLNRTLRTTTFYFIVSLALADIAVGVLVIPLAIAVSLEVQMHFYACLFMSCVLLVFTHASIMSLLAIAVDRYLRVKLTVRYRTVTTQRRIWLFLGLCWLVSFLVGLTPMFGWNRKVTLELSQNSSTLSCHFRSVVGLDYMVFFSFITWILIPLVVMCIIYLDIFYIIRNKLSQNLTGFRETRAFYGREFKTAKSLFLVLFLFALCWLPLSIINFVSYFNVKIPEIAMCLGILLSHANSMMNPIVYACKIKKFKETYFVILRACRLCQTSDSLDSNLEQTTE
Briefly: Binding affinity for adenosine A3 receptor in CHO cell membranes using [125I]IB-MECA.

In a further assay the target is Adenosine receptor A2a (Rattus norvegicus, UniProt P30543). The assay is described as follows: Binding affinity for Adenosine A2A receptor in rat brain membranes using [3H]CGS-21680. Type of assay: cell membranes.
The species entered for assay [1] is Rattus norvegicus. Briefly: Ratio of affinity for A3 and P3LP receptors.
For assay [2], the target named is T3, Adenosine receptor A2b (Rattus norvegicus) (UniProt P29276).
T3 sequence (whole entry): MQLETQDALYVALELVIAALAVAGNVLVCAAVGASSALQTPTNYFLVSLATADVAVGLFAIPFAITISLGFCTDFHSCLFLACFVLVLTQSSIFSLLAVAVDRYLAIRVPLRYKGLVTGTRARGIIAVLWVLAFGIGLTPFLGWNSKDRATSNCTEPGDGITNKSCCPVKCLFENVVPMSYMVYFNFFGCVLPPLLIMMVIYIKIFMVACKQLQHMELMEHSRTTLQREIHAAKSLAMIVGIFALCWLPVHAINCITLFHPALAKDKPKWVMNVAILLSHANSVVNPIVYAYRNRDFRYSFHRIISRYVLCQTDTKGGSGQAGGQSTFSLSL
Briefly: Agonist activity as cAMP production in CHO cells expressing rat Adenosine A2B receptor at 100 uM. Type of assay: functional, cell-based. In a few lines:
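Rat A2B receptor cDNA transfected into CHO cells; agonism read as cAMP production with test compound at 100 µM, given as percentage of NECA-induced activity.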

The species entered for assay [3] is Rattus norvegicus. The assay is described as follows: Ratio of affinity for A1 AND P3LP receptor.
Assay [4] is filed under the species Rattus norvegicus. Briefly: Ratio of affinity for A2A and P3LP receptors.

Sequence of Adenosine receptor A2a (P30543 whole entry): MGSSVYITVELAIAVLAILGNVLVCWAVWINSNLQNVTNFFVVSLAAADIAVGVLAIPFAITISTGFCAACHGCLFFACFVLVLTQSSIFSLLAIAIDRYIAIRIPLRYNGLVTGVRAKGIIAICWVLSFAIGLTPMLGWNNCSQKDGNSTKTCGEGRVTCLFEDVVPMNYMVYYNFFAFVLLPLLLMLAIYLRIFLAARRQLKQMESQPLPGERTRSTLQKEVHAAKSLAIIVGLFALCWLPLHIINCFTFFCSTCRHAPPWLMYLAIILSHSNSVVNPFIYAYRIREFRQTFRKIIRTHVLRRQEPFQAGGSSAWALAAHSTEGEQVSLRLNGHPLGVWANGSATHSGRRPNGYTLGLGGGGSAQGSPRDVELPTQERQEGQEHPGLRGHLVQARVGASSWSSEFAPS

For the compound `CCCCCNC(=O)[C@H]1O[C@@H](n2cnc3c(N)ncnc32)[C@H](O)[C@@H]1O`, the Ki turned out to be 979 nM on Adenosine receptor A1, 5560 nM at Adenosine receptor A3 and 605 nM at Adenosine receptor A2a. The Ratio in the assay listed under Rattus norvegicus [1] amounted to 456; in the assay listed under Rattus norvegicus [3] it was 80.2; in the assay listed under Rattus norvegicus [4], 49.6. In addition, the Activity in assay [2] is 3.4%.

As to `Nc1ncnc2c1ncn2[C@@H]1O[C@H](C(=O)NC2CCCCC2)[C@@H](O)[C@H]1O`, the values for the inhibition constant (Ki) at Adenosine receptor A1, at Adenosine receptor A3 and at Adenosine receptor A2a were 5020 nM, 15100 nM and 2500 nM, respectively. Moreover, the Ratio is 830 in the assay listed under Rattus norvegicus [1], 275 in the assay listed under Rattus norvegicus [3] and 137 in the assay listed under Rattus norvegicus [4]. This compound also registered an Activity in assay [2] of 1.9%.

As to `CCNC(=O)[C@H]1O[C@@H](n2cnc3c(N)ncnc32)[C@H](O)[C@@H]1O`, in assay [2], the Activity was found to be 100.

On to `C#CC(O)[C@H]1O[C@@H](n2cnc3c(N)ncnc32)[C@H](O)[C@@H]1O` (some centres not stated), for which the values for the Ki at Adenosine receptor A1, on Adenosine receptor A3 and on Adenosine receptor A2a were 897 nM, 310000 nM and 2110 nM, respectively. Also, the Ratio in the assay filed under Rattus norvegicus [1] amounted to 15500; in the assay listed under Rattus norvegicus [3], 44.9; in the assay filed under Rattus norvegicus [4], 105. Moreover, the Activity in assay [2] turned out to be 10%.
